Laboratory results taken from ChEMBL document CHEMBL3758114, “Design, synthesis and biological evaluation of N-phenylquinazolin-4-amine hybrids as dual inhibitors of VEGFR-2 and HDAC” (Eur J Med Chem, 2016).

Columns and labels:
[1] = molecular target: Vascular endothelial growth factor receptor 2 (Homo sapiens, UniProt P35968); test: Inhibition of VEGFR2 (unknown origin) preincubated for 5 mins followed by addition of ATP/gastrin precursor(Tyr87) biotinylated peptide cocktail incubated for 30 mins by ELISA
Vascular endothelial growth factor receptor 2, sequence (P35968 whole entry): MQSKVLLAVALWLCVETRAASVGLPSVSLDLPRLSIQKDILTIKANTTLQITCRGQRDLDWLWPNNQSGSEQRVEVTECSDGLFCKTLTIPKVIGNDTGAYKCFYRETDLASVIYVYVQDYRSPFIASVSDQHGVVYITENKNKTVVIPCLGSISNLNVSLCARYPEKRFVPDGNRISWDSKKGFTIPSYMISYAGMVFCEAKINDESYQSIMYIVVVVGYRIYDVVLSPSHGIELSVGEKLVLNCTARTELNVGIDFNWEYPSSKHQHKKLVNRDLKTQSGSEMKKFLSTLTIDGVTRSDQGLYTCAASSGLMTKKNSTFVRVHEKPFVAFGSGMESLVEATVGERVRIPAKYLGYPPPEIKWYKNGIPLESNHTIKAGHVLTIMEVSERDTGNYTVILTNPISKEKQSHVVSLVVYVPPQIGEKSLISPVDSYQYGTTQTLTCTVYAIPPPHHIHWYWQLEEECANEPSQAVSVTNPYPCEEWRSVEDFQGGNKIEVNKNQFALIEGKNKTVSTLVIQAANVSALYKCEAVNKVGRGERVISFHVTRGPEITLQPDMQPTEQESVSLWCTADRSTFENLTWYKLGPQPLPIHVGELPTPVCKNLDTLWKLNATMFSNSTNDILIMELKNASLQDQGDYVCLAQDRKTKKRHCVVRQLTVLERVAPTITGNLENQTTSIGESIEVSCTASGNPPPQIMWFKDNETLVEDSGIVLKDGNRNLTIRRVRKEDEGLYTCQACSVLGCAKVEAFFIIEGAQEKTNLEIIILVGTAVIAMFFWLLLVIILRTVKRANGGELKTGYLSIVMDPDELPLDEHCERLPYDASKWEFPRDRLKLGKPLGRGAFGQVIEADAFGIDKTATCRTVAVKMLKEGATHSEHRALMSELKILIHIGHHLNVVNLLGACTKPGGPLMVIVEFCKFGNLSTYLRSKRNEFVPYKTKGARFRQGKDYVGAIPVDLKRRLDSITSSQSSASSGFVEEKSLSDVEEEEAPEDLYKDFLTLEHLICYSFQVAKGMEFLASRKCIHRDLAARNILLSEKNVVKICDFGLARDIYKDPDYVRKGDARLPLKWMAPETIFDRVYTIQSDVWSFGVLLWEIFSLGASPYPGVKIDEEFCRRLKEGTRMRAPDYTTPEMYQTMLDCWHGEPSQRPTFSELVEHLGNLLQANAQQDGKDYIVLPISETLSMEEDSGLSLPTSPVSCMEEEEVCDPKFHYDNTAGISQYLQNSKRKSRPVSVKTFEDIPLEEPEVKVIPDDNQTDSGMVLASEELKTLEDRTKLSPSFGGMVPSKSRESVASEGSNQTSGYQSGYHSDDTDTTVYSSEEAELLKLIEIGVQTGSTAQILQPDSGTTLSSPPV
In short: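 The kit enzyme, 100 ng VEGFR-2 in reaction cocktail, was preincubated with compound dilutions for 5 min at room temperature. The 30 min reaction ran at room temperature and was stopped with EDTA (50 mM, pH 8). Biotinylated peptide was captured on streptavidin wells for 60 min. Phospho-Tyr was detected with anti-pTyr-100 mAb, then HRP anti-mouse IgG, then TMB, read at 450 nm.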

MCF7 = test: Antiproliferative activity against human MCF7 cells after 48 hrs by MTT assay; assay type: functional, cell-based; conditions: MCF7, 48 h
Histone deacetylase = test: Inhibition of HDAC in human HeLa cell nuclear extracts preincubated for 15 mins followed by addition of Fluor de Lys as substrate for 1 hr by fluorometric assay; assay type: cell-based
Histone deacetylase 1 = Histone deacetylase 1 (Homo sapiens, UniProt Q13547); test: Inhibition of HDAC1 (unknown origin) preincubated for 15 mins followed by addition of Fluor de Lys as substrate for 1 hr by fluorometric assay
Histone deacetylase 1, sequence (Q13547 whole entry, canonical isoform): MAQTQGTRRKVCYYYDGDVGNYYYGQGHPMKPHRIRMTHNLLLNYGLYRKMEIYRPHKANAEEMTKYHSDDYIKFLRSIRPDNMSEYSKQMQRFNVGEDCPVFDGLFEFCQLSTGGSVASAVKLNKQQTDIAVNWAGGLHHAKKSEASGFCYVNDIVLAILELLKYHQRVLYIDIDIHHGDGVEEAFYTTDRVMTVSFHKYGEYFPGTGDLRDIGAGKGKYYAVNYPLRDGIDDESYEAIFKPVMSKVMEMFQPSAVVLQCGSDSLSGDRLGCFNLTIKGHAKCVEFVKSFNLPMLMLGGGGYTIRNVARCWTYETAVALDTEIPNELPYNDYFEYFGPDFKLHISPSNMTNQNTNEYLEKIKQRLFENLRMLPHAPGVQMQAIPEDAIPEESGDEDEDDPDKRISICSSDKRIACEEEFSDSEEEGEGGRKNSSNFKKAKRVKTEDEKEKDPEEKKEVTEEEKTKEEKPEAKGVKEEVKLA
In short: (§1)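 Each isolated HDAC isoform was incubated with compound at a range of concentrations for 15 min at room temperature. The reaction was then started with Fluor de Lys substrate and run for 1 h at room temperature. Developer was added to stop it. Fluorescence was read at excitation 355 nm and emission 460 nm. The assay was run three independent times.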

Histone deacetylase 2 = Histone deacetylase 2 (Homo sapiens, UniProt Q92769); test: Inhibition of HDAC2 (unknown origin) preincubated for 15 mins followed by addition of Fluor de Lys as substrate for 1 hr by fluorometric assay; in short: as §1
Histone deacetylase 2, sequence (Q92769 whole entry): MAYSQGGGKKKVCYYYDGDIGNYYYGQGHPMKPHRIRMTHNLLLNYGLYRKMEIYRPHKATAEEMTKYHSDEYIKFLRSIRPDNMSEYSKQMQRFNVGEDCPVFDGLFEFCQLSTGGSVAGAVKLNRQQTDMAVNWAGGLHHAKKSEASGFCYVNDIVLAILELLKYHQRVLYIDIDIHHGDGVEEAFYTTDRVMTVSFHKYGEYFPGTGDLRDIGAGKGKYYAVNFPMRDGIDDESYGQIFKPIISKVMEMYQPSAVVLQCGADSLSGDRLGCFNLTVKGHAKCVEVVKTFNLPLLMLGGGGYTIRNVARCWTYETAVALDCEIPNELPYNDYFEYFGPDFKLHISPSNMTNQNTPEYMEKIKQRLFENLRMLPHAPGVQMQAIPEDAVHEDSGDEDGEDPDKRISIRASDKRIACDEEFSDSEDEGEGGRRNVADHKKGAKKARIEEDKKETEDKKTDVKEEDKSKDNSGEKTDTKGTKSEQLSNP

[2] = molecular target: T1, Protein deacetylase HDAC6 (Homo sapiens, UniProt Q9UBN7); test: Inhibition of HDAC6 (unknown origin) preincubated for 15 mins followed by addition of Fluor de Lys as substrate for 1 hr by fluorometric assay; in short: as §1
T1 sequence (Q9UBN7 whole entry): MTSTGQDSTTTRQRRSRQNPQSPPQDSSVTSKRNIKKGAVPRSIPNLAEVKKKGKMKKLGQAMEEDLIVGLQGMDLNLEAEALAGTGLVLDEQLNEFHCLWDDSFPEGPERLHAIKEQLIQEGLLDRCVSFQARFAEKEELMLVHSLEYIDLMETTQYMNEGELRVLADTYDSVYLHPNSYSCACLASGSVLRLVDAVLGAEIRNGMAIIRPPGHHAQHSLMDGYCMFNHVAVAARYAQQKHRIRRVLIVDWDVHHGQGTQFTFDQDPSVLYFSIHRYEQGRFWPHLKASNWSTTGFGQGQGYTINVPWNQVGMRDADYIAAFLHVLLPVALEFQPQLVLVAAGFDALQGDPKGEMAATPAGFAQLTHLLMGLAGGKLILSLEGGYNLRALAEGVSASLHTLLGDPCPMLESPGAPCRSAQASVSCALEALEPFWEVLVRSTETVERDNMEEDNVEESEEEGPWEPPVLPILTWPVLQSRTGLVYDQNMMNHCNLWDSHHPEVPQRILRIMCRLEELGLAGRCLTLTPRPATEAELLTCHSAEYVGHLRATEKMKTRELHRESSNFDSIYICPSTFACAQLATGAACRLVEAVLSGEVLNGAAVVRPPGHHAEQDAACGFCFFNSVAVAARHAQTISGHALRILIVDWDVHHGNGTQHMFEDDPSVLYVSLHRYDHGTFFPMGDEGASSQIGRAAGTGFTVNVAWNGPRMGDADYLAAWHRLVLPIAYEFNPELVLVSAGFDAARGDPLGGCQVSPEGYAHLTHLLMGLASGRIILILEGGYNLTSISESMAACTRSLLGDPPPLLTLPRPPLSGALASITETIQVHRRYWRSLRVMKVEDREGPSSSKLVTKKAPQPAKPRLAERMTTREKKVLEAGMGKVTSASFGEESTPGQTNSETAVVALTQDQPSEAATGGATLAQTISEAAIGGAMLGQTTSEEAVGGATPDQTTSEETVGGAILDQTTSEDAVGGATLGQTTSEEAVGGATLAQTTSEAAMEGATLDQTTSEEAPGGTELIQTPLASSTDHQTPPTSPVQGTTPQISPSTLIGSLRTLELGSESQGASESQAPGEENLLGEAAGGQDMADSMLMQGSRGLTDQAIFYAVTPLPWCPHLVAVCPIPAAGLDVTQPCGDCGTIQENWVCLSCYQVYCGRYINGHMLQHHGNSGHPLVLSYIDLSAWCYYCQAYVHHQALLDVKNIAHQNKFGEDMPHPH

Histone deacetylase 8 = molecular target: T2, Histone deacetylase 8 (Homo sapiens, UniProt Q9BY41); test: Inhibition of HDAC8 (unknown origin) preincubated for 15 mins followed by addition of Fluor de Lys as substrate for 1 hr by fluorometric assay; in short: as §1
T2 sequence (Q9BY41 whole entry): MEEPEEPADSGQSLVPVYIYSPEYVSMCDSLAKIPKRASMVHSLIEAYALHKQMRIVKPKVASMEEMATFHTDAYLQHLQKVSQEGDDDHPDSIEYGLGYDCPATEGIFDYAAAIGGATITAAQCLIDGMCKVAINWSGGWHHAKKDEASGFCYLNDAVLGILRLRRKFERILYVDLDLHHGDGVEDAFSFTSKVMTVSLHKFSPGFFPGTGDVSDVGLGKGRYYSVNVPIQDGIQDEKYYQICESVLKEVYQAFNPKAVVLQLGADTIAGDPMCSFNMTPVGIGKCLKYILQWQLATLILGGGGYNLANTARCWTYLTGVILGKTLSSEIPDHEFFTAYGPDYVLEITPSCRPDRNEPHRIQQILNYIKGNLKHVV

| IC50 [1] | IC50 (MCF7) | IC50 (Histone deacetylase) | IC50 (Histone deacetylase 1) | IC50 (Histone deacetylase 2) | IC50 [2] | IC50 (Histone deacetylase 8) | Structure (SMILES) |
| --- | --- | --- | --- | --- | --- | --- | --- |
| > 10000 nM | 17000 nM | 31 nM |  |  |  |  | COc1cc2ncnc(Nc3ccccc3Br)c2cc1OCCCCCC(=O)NO |
| 918 nM | 84000 nM | 145 nM |  |  |  |  | COc1cc2ncnc(Nc3ccccc3F)c2cc1OCCCCCC(=O)NO |
| 857 nM | > 100000 nM | 1255 nM |  |  |  |  | COc1cc2ncnc(Nc3ccccc3Cl)c2cc1OCCCC(=O)NO |
| > 10000 nM | 33000 nM | 74 nM |  |  |  |  | COc1cc2ncnc(Nc3ccccc3Br)c2cc1OCCCCC(=O)NO |
| 364 nM | 7800 nM | 18 nM |  |  |  |  | COc1cc2ncnc(Nc3ccccc3Cl)c2cc1OCCCCCCC(=O)NO |
| > 10000 nM |  |  |  |  |  |  | O=C(CCCCCCC(=O)Nc1ccccc1)NO [VORINOSTAT] |
| 59 nM | 36000 nM | 68 nM |  |  |  |  | COc1cc2ncnc(Nc3ccc(Br)cc3)c2cc1OCCCCC(=O)NO |
| 754 nM | 15000 nM | 32 nM |  |  |  |  | COc1cc2ncnc(Nc3ccccc3F)c2cc1OCCCCCCC(=O)NO |
| 215 nM | 1700 nM | 3.2 nM |  |  |  |  | COc1cc2ncnc(Nc3ccc(Cl)cc3)c2cc1OCCCCCCC(=O)NO |
| 74 nM | 850 nM | 2.2 nM | 1.8 nM | 3.3 nM | 16.4 nM | 4.6 nM | COc1cc2ncnc(Nc3ccc(Br)cc3)c2cc1OCCCCCCC(=O)NO |
| 685 nM | 15000 nM | 29 nM |  |  |  |  | COc1cc2ncnc(Nc3ccccc3Cl)c2cc1OCCCCCC(=O)NO |
| 524 nM | 18000 nM | 29 nM |  |  |  |  | COc1cc2ncnc(Nc3ccc(F)cc3)c2cc1OCCCCCC(=O)NO |
| 455 nM | 74000 nM | 139 nM |  |  |  |  | COc1cc2ncnc(Nc3ccc(F)cc3)c2cc1OCCCCC(=O)NO |
|  |  | 840 nM |  |  |  |  | COc1cc2ncnc(Nc3ccccc3Br)c2cc1OCCCC(=O)NO |
| 182 nM | 85000 nM | 698 nM |  |  |  |  | COc1cc2ncnc(Nc3ccc(Cl)cc3)c2cc1OCCCC(=O)NO |
| 840 nM | > 100000 nM | 554 nM |  |  |  |  | COc1cc2ncnc(Nc3ccccc3F)c2cc1OCCCCC(=O)NO |
| > 10000 nM | 2600 nM | 8.8 nM |  |  |  |  | COc1cc2ncnc(Nc3ccccc3Br)c2cc1OCCCCCCC(=O)NO |
| 865 nM | > 100000 nM | 673 nM |  |  |  |  | COc1cc2ncnc(Nc3ccccc3F)c2cc1OCCCC(=O)NO |
| 220 nM | 61000 nM | 132 nM |  |  |  |  | COc1cc2ncnc(Nc3ccc(Cl)cc3)c2cc1OCCCCC(=O)NO |
| 270 nM | 2400 nM | 8.5 nM |  |  |  |  | COc1cc2ncnc(Nc3ccc(F)cc3)c2cc1OCCCCCCC(=O)NO |
| 98 nM | 52000 nM | 545 nM |  |  |  |  | COc1cc2ncnc(Nc3ccc(Br)cc3)c2cc1OCCCC(=O)NO |
| 153 nM | 3500 nM | 12 nM |  |  |  |  | COc1cc2ncnc(Nc3ccc(Br)cc3)c2cc1OCCCCCC(=O)NO |
| 313 nM | 4000 nM | 11 nM |  |  |  |  | COc1cc2ncnc(Nc3ccc(Cl)cc3)c2cc1OCCCCCC(=O)NO |
| 376 nM | > 100000 nM | 1340 nM |  |  |  |  | COc1cc2ncnc(Nc3ccc(F)cc3)c2cc1OCCCC(=O)NO |
| 832 nM | 78000 nM | 128 nM |  |  |  |  | COc1cc2ncnc(Nc3ccccc3Cl)c2cc1OCCCCC(=O)NO |
